{"source": "ChEMBL document CHEMBL5661979", "about": "“Pharmacological inhibition of BMK1 suppresses tumor growth through promyelocytic leukemia protein” (Cancer Cell, 2010)", "key": {"[1]": {"tested_on": "Tyrosine-protein kinase ABL1 (Homo sapiens), P00519 [F317I]", "sequence (P00519 whole entry F317I)": "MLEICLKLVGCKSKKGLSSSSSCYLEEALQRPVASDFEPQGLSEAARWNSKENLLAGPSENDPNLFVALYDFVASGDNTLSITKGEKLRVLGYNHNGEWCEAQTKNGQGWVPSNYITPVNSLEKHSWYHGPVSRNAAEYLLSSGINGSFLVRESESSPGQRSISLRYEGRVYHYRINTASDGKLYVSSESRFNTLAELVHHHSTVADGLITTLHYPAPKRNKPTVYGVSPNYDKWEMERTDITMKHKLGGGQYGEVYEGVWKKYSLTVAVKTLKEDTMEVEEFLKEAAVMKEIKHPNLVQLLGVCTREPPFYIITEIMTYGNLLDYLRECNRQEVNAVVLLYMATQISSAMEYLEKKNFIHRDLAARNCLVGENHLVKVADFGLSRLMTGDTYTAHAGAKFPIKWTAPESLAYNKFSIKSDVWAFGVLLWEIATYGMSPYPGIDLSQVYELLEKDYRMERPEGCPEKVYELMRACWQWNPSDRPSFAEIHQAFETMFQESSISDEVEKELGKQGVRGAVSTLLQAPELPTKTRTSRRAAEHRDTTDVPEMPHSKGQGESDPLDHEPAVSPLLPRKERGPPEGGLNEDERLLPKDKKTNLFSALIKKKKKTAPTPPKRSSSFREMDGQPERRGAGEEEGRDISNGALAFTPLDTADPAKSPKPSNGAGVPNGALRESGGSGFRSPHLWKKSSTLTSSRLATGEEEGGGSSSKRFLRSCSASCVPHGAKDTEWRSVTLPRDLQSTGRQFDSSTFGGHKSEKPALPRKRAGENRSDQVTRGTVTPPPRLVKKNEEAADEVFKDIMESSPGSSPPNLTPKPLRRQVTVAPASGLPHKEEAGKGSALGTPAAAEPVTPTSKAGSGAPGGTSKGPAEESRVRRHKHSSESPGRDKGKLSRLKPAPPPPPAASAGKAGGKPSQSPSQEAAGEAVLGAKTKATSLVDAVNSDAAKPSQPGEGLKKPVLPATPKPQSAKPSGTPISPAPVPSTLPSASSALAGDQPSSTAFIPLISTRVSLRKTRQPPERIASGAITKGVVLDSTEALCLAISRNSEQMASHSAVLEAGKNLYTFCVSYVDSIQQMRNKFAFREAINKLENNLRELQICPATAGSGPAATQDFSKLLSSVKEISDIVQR", "assay": "Inhibition of ABL1 F317I mutant (unknown origin) assessed as remaining activity at 10 uM by ATP-competition binding assay relative to control"}, "[2]": {"biological_target": "Cyclin-dependent kinase 8/19 (Homo sapiens, UniProt P49336+Q9BWU1)", "assay": "Inhibition of CDK8/CDK11 in human HeLa cells lysate pre incubated for 15 mins followed by ATP acyl phosphate probe addition and measured after 10 mins by LC-MS/MS analysis", "format": "subcellular", "summary_of_the_method": "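KiNativ profiling in HeLa lysate (5 mg/mL total protein). Lysate incubated 15 min with inhibitor at 50, 10, 2, 0.8 or 0 μM. ATP or ADP acylphosphate probe then added (5 μM final) and reacted 10 min. Reaction stopped with urea and analysed by targeted MS, using up to four fragment ions per kinase peptide-probe conjugate. % inhibition taken against untreated lysate. Run in duplicate.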"}, "[3]": {"biological_target": "Phosphatidylinositol 4-kinase beta (Homo sapiens, UniProt Q9UBF8)", "sequence (Q9UBF8 whole entry)": "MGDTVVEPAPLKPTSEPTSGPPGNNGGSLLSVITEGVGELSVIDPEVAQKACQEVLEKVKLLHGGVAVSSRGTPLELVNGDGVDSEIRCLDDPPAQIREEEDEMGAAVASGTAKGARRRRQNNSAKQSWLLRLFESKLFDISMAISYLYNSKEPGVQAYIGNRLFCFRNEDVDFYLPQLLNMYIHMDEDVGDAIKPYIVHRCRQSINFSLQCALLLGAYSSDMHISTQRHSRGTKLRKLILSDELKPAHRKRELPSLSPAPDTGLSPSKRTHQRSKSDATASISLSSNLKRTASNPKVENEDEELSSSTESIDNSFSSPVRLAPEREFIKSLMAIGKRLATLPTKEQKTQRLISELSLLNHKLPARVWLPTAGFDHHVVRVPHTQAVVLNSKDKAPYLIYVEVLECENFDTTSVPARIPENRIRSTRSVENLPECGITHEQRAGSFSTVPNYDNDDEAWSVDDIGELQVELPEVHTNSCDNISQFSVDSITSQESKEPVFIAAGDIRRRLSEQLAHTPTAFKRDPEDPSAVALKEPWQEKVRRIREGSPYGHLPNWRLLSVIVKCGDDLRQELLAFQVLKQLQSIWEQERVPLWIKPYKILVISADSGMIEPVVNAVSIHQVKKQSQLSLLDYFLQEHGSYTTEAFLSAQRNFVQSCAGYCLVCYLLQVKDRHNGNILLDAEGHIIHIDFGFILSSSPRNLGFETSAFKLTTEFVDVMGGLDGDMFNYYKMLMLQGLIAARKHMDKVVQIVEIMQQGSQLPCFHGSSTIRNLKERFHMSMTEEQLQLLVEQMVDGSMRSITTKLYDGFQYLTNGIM", "assay": "Inhibition of PIK4CB in human HeLa cells lysate pre incubated for 15 mins followed by ADP acyl phosphate probe addition and measured after 10 mins by LC-MS/MS analysis", "format": "subcellular"}, "[4]": {"biological_target": "Ribosomal protein S6 kinase alpha-3 (Homo sapiens, UniProt P51812)", "sequence (P51812 whole entry, the tested form may be a part)": "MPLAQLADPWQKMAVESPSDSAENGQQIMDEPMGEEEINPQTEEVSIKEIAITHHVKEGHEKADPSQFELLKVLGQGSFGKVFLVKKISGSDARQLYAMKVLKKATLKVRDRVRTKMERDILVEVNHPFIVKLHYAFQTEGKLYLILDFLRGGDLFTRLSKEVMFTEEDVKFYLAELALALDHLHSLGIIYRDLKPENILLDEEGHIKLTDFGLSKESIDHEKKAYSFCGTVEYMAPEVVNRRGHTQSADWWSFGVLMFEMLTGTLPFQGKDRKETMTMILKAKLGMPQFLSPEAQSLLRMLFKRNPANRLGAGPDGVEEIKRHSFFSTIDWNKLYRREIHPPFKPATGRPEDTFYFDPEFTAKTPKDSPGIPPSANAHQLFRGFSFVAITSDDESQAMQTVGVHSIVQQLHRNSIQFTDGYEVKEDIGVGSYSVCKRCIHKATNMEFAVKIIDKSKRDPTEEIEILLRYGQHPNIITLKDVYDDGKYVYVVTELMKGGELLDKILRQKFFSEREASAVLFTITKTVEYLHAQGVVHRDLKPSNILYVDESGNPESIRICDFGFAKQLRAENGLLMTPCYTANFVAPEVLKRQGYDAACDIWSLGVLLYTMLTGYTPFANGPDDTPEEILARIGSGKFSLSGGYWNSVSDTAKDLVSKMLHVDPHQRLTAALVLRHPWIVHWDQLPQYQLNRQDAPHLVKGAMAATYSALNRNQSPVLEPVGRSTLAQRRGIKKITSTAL", "assay": "Inhibition of RSK2 domain 2 K2 site in human HeLa cells lysate pre incubated for 15 mins followed by ADP acyl phosphate probe addition and measured after 10 mins by LC-MS/MS analysis", "format": "subcellular"}, "[5]": {"biological_target": "Dual specificity mitogen-activated protein kinase kinase 5 (Homo sapiens, UniProt Q13163)", "assay": "Inhibition of MAP2K5 in human HeLa cells lysate pre incubated for 15 mins followed by ADP acyl phosphate probe addition and measured after 10 mins by LC-MS/MS analysis", "format": "subcellular"}, "[6]": {"biological_target": "Dual specificity mitogen-activated protein kinase kinase 6 (Homo sapiens, UniProt P52564)", "sequence (P52564 whole entry)": "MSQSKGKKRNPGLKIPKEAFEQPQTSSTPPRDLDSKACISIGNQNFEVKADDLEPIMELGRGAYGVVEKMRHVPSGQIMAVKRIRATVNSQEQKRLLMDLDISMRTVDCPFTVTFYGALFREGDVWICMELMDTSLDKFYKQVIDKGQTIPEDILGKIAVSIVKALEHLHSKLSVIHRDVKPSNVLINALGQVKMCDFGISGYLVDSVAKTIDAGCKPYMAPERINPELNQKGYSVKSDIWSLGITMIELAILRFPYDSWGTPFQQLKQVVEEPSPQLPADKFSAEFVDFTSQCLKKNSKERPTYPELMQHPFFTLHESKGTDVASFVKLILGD", "assay": "Inhibition of MAP2K6 in human HeLa cells lysate pre incubated for 15 mins followed by ADP acyl phosphate probe addition and measured after 10 mins by LC-MS/MS analysis", "format": "subcellular"}, "[7]": {"biological_target": "Serine/threonine-protein kinase D2 (Homo sapiens, UniProt Q9BZL6)", "sequence (Q9BZL6 whole entry)": "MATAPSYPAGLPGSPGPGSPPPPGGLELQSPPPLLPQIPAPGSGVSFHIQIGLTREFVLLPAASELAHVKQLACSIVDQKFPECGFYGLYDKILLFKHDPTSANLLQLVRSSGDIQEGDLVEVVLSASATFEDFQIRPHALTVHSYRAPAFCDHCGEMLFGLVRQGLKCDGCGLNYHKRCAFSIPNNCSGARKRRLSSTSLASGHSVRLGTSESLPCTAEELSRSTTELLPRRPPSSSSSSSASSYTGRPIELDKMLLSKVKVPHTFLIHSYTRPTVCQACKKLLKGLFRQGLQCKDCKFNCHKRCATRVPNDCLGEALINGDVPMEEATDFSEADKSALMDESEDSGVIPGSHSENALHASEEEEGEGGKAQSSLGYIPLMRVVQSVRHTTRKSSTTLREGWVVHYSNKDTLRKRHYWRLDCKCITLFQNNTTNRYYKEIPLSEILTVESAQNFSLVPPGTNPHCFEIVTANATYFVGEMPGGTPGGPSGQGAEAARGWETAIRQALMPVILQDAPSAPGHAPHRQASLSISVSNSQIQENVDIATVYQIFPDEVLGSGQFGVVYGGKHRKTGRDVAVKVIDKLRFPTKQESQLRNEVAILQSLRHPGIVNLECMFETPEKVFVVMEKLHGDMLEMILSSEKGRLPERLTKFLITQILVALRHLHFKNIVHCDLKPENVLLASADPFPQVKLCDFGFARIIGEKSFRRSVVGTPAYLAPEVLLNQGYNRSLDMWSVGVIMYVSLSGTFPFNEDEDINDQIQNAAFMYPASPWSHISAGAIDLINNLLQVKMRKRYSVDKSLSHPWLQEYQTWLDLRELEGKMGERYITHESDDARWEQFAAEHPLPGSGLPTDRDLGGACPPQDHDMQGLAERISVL", "assay": "Inhibition of PKD2 in human HeLa cells lysate pre incubated for 15 mins followed by ADP acyl phosphate probe addition and measured after 10 mins by LC-MS/MS analysis", "format": "subcellular"}, "Focal adhesion kinase 1": {"biological_target": "Focal adhesion kinase 1 (Homo sapiens, UniProt Q05397)", "sequence (Q05397 2-1052 limits assumed)": "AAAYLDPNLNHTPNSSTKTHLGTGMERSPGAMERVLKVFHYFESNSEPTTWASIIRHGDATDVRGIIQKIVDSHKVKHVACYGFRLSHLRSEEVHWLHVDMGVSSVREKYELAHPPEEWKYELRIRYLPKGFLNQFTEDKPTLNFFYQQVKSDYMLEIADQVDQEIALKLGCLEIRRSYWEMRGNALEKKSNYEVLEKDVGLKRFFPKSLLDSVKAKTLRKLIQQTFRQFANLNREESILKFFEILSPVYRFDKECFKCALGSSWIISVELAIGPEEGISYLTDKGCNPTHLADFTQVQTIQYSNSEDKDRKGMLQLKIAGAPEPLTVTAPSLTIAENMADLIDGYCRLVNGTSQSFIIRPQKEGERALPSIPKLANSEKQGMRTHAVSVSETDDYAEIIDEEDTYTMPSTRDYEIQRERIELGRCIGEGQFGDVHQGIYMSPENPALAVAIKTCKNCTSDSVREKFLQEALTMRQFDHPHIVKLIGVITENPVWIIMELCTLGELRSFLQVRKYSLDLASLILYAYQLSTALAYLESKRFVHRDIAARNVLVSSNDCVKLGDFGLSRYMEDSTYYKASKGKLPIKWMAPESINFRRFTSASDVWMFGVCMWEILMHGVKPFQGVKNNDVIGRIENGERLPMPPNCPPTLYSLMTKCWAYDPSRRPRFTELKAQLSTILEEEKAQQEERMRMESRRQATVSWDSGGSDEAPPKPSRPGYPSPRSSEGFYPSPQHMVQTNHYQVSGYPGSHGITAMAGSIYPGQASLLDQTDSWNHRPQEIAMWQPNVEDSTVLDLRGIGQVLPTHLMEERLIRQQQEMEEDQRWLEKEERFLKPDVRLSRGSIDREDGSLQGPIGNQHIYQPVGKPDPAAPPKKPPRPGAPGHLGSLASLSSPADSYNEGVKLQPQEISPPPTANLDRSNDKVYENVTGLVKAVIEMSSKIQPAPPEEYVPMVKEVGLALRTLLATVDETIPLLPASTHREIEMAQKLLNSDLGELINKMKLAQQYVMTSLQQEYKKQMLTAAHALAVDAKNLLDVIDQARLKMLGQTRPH", "assay": "Inhibition of FAK in human HeLa cells lysate at 50 uM pre incubated for 15 mins followed by ADP acyl phosphate probe addition and measured after 10 mins by LC-MS/MS analysis relative to control", "format": "subcellular", "conditions": "time 25.0 min"}, "[8]": {"biological_target": "T1, Serine/threonine-protein kinase D3 (Homo sapiens) (UniProt O94806)", "T1 sequence (whole entry)": "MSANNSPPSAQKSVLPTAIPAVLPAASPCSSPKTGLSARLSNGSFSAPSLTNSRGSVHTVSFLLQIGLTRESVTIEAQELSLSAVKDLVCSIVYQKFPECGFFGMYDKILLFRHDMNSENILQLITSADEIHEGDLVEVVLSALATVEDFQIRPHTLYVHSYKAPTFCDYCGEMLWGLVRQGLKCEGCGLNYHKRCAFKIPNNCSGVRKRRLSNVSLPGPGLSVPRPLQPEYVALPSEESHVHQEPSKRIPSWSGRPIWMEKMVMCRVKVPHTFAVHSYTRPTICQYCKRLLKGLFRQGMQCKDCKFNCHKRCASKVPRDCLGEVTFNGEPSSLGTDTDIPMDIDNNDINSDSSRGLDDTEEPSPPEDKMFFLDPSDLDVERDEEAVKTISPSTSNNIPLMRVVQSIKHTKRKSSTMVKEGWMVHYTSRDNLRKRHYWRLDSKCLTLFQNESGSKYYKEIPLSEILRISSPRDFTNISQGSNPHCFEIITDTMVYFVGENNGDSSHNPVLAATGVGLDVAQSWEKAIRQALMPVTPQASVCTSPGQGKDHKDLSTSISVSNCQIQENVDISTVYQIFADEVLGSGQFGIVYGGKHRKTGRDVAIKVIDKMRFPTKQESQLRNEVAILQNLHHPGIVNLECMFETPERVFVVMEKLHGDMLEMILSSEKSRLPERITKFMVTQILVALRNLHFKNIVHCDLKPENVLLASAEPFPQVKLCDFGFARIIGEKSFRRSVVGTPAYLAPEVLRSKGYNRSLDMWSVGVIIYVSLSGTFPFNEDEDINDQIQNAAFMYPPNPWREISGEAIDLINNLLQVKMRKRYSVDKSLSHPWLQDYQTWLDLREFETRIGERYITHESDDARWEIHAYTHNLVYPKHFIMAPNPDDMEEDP", "assay": "Inhibition of PKD3 in human HeLa cells lysate at 10 uM pre incubated for 15 mins followed by ADP acyl phosphate probe addition and measured after 10 mins by LC-MS/MS analysis relative to control", "format": "subcellular", "conditions": "time 25.0 min"}, "[9]": {"biological_target": "T2, Phosphorylase b kinase gamma catalytic chain, liver/testis isoform (Homo sapiens) (UniProt P15735)", "T2 sequence (whole entry)": "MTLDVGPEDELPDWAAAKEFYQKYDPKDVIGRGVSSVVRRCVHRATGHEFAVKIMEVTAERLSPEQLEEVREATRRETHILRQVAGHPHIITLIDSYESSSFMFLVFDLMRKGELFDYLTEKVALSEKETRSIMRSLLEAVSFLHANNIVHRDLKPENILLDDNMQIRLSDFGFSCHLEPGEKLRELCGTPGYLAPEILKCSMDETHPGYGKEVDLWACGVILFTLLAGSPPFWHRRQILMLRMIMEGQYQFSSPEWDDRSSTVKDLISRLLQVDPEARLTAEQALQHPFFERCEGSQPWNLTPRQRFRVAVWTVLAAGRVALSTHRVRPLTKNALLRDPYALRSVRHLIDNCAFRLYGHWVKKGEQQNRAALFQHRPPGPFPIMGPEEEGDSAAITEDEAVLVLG", "assay": "Inhibition of PHKG2 in human HeLa cells lysate at 2 uM pre incubated for 15 mins followed by ADP acyl phosphate probe addition and measured after 10 mins by LC-MS/MS analysis relative to control", "format": "subcellular", "conditions": "time 25.0 min"}, "[10]": {"biological_target": "Tyrosine-protein kinase CSK (Homo sapiens, UniProt P41240)", "assay": "Inhibition of CSK in human HeLa cells lysate at 2 uM pre incubated for 15 mins followed by ATP acyl phosphate probe addition and measured after 10 mins by LC-MS/MS analysis relative to control", "format": "subcellular", "conditions": "time 25.0 min"}, "[11]": {"assay": "Inhibition of NEK6/7 in human HeLa cells lysate at 2 uM pre incubated for 15 mins followed by ATP acyl phosphate probe addition and measured after 10 mins by LC-MS/MS analysis relative to control", "conditions": "25 min, condition cancer"}, "[12]": {"assay": "Half life in Sprague-Dawley rat at 2 mg/kg, po measured up to 8 hrs by LC-MS/MS analysis", "format": "ADME, organism-based", "conditions": "in vivo", "summary_of_the_method": "(§1)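 Sprague-Dawley rats given one intravenous dose or one oral dose of 2 mg/kg. Plasma drug concentrations were followed over time, with samples taken out to 8 hr after dosing. PK parameters (clearance, volume of distribution, half-life, oral bioavailability, Cmax) were calculated from these concentration–time data.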"}, "[13]": {"assay": "Cmax in Sprague-Dawley rat at 2 mg/kg, po measured up to 8 hrs by LC-MS/MS analysis", "format": "ADME, organism-based", "conditions": "in vivo", "summary_of_the_method": "as §1"}}}
{"smiles": "CCOc1cc(N2CCC(O)CC2)ccc1Nc1ncc2c(n1)N(C)c1ccccc1C(=O)N2C", "values": [{"measurement": "Activity", "setting": "[1]", "value": 30, "unit": "%"}, {"measurement": "IC50", "setting": "[2]", "value": "> 50", "unit": "µM"}, {"measurement": "IC50", "setting": "[3]", "value": "> 50", "unit": "µM"}, {"measurement": "IC50", "setting": "[4]", "value": 47, "unit": "µM"}, {"measurement": "IC50", "setting": "[5]", "value": "> 50", "unit": "µM"}, {"measurement": "IC50", "setting": "[6]", "value": "> 50", "unit": "µM"}, {"measurement": "IC50", "setting": "[7]", "value": "> 50", "unit": "µM"}, {"measurement": "inhibition", "setting": "Focal adhesion kinase 1", "value": 58.1, "unit": "%"}, {"measurement": "inhibition", "setting": "[8]", "value": -6, "unit": "%"}, {"measurement": "inhibition", "setting": "[9]", "value": 3.4, "unit": "%"}, {"measurement": "inhibition", "setting": "[10]", "value": -4.4, "unit": "%"}, {"measurement": "inhibition at 2 µM", "setting": "[11]", "value": -4.1, "unit": "%"}, {"measurement": "half-life", "setting": "[12]", "value": 3.4, "unit": "h"}, {"measurement": "Cmax", "setting": "[13]", "value": 522, "unit": "nM"}]}
